Screens deposited in PubChem by The Scripps Research Institute Molecular Screening Center.
CHRM4 PAM: positive allosteric modulators of human muscarinic M4 receptor | P08173 | CHO-K1 hM4/Gqi5, Fluo-8 calcium fluorescence, ACh EC20; 0% = ACh EC20, 100% = maximal ACh | activation, % at 3 µM | actives 0.4% (n = 360,000) | AID 624126;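 active = activation above its plate's cutoff, the mean activation of sample wells plus 3 SD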
Target sequence (P08173 whole entry, looked up): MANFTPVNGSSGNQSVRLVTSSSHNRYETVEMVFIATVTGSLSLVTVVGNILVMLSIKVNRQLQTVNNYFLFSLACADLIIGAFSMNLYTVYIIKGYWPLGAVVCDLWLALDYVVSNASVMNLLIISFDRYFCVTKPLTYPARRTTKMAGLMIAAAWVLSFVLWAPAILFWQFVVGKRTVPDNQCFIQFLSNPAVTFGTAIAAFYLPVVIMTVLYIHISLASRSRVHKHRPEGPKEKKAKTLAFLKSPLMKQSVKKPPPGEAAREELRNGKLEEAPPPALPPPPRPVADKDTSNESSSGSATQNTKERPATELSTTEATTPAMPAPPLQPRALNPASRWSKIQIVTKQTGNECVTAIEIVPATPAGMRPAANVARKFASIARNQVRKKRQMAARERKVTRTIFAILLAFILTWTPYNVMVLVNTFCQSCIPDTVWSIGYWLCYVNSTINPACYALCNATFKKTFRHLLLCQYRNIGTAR
M4 ag: agonists of human muscarinic M4 receptor (CHRM4); activation, % at 3 µM; actives 0.14% (n = 360,000); CHO-K1 hM4/Gqi5, Fluo-8 calcium fluorescence; vehicle 0%, full acetylcholine response 100%; P08173;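 active = activation above the run mean over all test wells plus 3 SD, cut at about 32% in these data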;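 also: peak over basal fluorescence ratio per well then scaled between controls; 0% = DMSO wells and 100% = acetylcholine at EC100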
M5 PAM: positive allosteric modulators of human muscarinic M5 receptor | P08912 | CHO-K1 hM5, Fluo-8 calcium, ACh EC20 PAM; 0% = ACh EC20, 100% = ACh EC100 | activation, % at 3 µM | actives 0.3% (n = 360,000);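 active = activation above the run cutoff, the mean activation of all test compounds plus 3 SD, cut at about 18% in these data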
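System: CHO-K1 hM5 cells. Reagent: acetylcholine, EC20 level. Compound dosing: single dose, 3 µM nominal final test concentration. Timing: Post-acetylcholine fluorescence recording 140 s. Detection: Fluo-8 calcium fluorescence. Read-out: % activation, ACh-normalized. Benchmarks: ACh EC20 and EC100 wells. Repeats: singlicate, one well per test compound.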
CHRM4 antagonist: antagonists of human muscarinic M4 receptor (CHRM4); AID 624125; inhibition, % at 3 µM; CHO-hM4 cells, ACh EC80, Fluo-8 calcium fluorescence; actives 0.73% (n = 360,000); P08173;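 active = inhibition above its plate's cutoff, the mean inhibition of sample wells plus 3 SD, cut at about 27% in these data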;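 also: 0% = acetylcholine EC80 with DMSO and 100% = DMSO without agonist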
CHRM5 antagonist: antagonists of human muscarinic M5 receptor (CHRM5) | inhibition, % at 3 µM | actives 0.59% (n = 360,000) | CHO-hM5 cells, Fluo-8 calcium fluorescence, ACh EC80;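 active = inhibition above a per-plate cutoff, the mean of that plate's test compounds plus 3 SD, cut at about 27% in these data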;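 also: 0% = acetylcholine EC80 with DMSO and 100% = DMSO without agonist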
M5 ag: agonists of human muscarinic M5 receptor (CHRM5); P08912; CHO-K1 hM5 cells, Fluo-8 calcium fluorescence; 0% DMSO wells, 100% maximal acetylcholine response; activation, % at 3 µM; actives 0.19% (n = 360,000); AID 624037;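 active = activation above the run's mean over test compounds plus 3 SD, cut at about 23% in these data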;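 also: signal is peak over basal fluorescence ratio across the kinetic read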
* hit, by the source's call. Rows were chosen to be rich in hits. Some 1.8% of all compounds tested hit in one or more screens of this group.

SMILES	CHRM4 PAM	M4 ag	M5 PAM	CHRM4 antagonist	CHRM5 antagonist	M5 ag
COc1ccccc1-c1ccc([C@@H]2C[C@H]3[C@H](CON3C)CN2C(=O)c2ccc(-c3ccccc3)cc2)cc1	2	0	-3	-1	-2	-3
CCCCCCC1NC(C(=O)O)CS1 (stereo unspecified)	18*	0	6	-5	-4	-9
CC(C)C(NC(=O)OCc1ccccc1)C(=O)NC1CCCCC1 (stereo unspecified)	31*	2	2	3	9	1
O=C(Nc1cccc(Cl)c1)Nc1nnc(-c2ccncc2)s1	-12	15	-18	17	32*	9
COc1ccc(NC(=O)COC(=O)CC2CCCC2)cc1Cl	-2	1	1	-4	0	1
Cc1ccc(C)c(C(=O)OCC(=O)NC(=O)NCc2ccccc2)c1	6	-1	-2	-16	-7	-3
Cc1ccc(C(O)(CCN2CCCCC2)c2ccccc2)cc1 (stereo unspecified)	-17	2	-21	93*	96*	-8
CCCCCn1c(=O)[nH]c2cc(C(=O)NCCc3ccc(OC)c(OC)c3)ccc2c1=O	1	0	9	-4	-5	-1
Cc1ccc(-n2ncc3c(N4CCCC4)ncnc32)c(C)c1	11	0	1	-1	6	2
Cc1ccc(S(=O)(=O)N(C)c2ccc(OCC(=O)Nc3nc4ccccc4s3)cc2)cc1	-13	10	-16	21	31*	0
CCOC(=O)N1CCN(C(=O)CSCC(=O)Nc2nc(-c3ccc(-c4ccccc4)cc3)cs2)CC1	-9	19	-22	5	44*	8
Cc1ccc(Cl)cc1N1CCN(C(=O)C2CCN(S(=O)(=O)c3c(C)nn(C)c3C)CC2)CC1	-16	21	-26	26	30*	7
O=C(Nc1ccc(F)cc1)C1CCCN1S(=O)(=O)c1ccc(Br)cc1 (stereo unspecified)	25*	3	5	-9	0	-3
COCCNc1ncnc2c1ncn2[C@H]1CN(Cc2ccco2)C[C@@H](CO)O1	17	1	-8	-9	-1	0
COc1ccc(C(=O)n2nc(C)c(Br)c2C)cc1	12	1	21*	4	-10	-10
O=C1NC[C@@H](CCCCN2C[C@H](Cc3ccccc3)N(Cc3ccccc3)C(=O)C2=O)N(CC2CCCCC2)C1=O	4	0	0	1	2	1
CCCCCCCCCCOC(=O)Cn1c(COc2ccccc2OC)[n+](C)c2ccccc21	-16	7	-30	58*	45*	-25
N=c1sccn1CC(=O)NCCc1ccc(Cl)cc1Cl	-18	0	-9	35*	7	-7
Cc1csc(SCc2nnc(-c3ccc(Cl)cc3)o2)n1	7	-1	1	9	-1	-1
CCOc1cccc(-c2c(C(=O)N/N=C/c3ccc(Br)cc3)nnn2-c2nonc2N)c1	15	9	18*	-1	1	18
COc1cc(C(O)c2nc(-c3cccc4cccnc34)cs2)ccc1F (stereo unspecified)	-3	8	0	-1	2	2
CC1CCC2C(=O)N(c3ccc(NC4CCN(Cc5ccccc5)CC4)c([N+](=O)[O-])c3)C(=O)C2C1 (stereo unspecified)	-59	4	-36	29*	24	-18
COc1c(C)cc(C(O)c2ncc(-c3ccccc3F)[nH]2)cc1C (stereo unspecified)	3	3	-2	-7	5	3
CC(=O)N(Cc1ccccc1)c1nc(-c2ccccc2)cs1	-6	-1	1	-4	3	-5
CC(C)CCN1C(=O)c2ccccc2C1C(=O)NCc1cccnc1 (stereo unspecified)	21*	2	3	10	-9	-8
CC(=O)C1=C(O)C(=O)N(c2ccc(C(=O)O)cc2)C1c1ccc([N+](=O)[O-])cc1 (stereo unspecified)	2	0	-3	5	10	-2
